In ChEMBL document CHEMBL1152541, “Staurosporine tethered peptide ligands that target cAMP-dependent protein kinase (PKA): optimization and selectivity profiling” (Bioorg Med Chem, 2009):
*1 amine or outer side, *2 acyl side, *3 side chain or, on linkers, in order; H or OH if unused. Where a SMILES comes first, the peptide text is derived from it. Bridges are numbered along the chain shown (N, C = ends). [ ]: non-standard residue; d: D form. The star is where a group is joined. Staurosporine = CO[C@@H]1[C@H](N(C)*)C[C@H]2O[C@]1(C)n1c3ccccc3c3c4c(c5c6ccccc6n2c5c31)C(=O)NC4; Suc = O=C(CCC(=O)[*:2])[*:1]; Dap = NC[C@H](N)C(=O)O; βAla = NCCC(=O)O

Key:
[1] = target: Casein kinase I isoform delta (Homo sapiens) (UniProt P48730); assay: Binding affinity to human CSNK1D at 200 nM by cell-based competition binding assay relative to control in presence of DTT
Method in brief: (§1)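 Commercial (Ambit) competitive kinase-binding panel of 90 kinases measured the binding profile. Run under reducing conditions of 7.5 mM DTT. Binding is expressed relative to control.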

[2] = target: MAP kinase-interacting serine/threonine-protein kinase 2 (Homo sapiens) (UniProt Q9HBH9); assay: Binding affinity to human MKNK2 at 200 nM by cell-based competition binding assay relative to control in presence of DTT
[3] = target: Ephrin type-A receptor 2 (Homo sapiens) (UniProt P29317); assay: Binding affinity to human EPHA2 at 200 nM by cell-based competition binding assay relative to control in presence of DTT; method in brief: as §1
[4] = target: Mitogen-activated protein kinase kinase kinase 9 (Homo sapiens) (UniProt P80192); assay: Binding affinity to human MLK1 at 200 nM by cell-based competition binding assay relative to control in presence of DTT
[5] = target: Mitogen-activated protein kinase 10 (Homo sapiens) (UniProt P53779); assay: Binding affinity to human JNK3 at 50 nM by cell-based competition binding assay relative to control in presence of DTT
Method in brief: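 Competition binding screen (Ambit) across a panel of 90 kinases, scoring test ligand displacement of each kinase's binding relative to control. The screen ran under reducing conditions with 7.5 mM DTT.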

[6] = target: Dual specificity mitogen-activated protein kinase kinase 1 (Homo sapiens) (UniProt Q02750); assay: Binding affinity to human MEK1 at 50 nM by cell-based competition binding assay relative to control in presence of DTT
Method in brief: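 Kinase binding profile from a commercial panel of 90 kinases, run as a competitive binding assay. The panel was screened under reducing conditions of 7.5 mM DTT. Signal was compared with the untreated control.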

[7] = target: T1, Protein kinase C epsilon type (Homo sapiens) (UniProt Q02156); assay: Binding affinity to human PRKCepsilon at 50 nM by cell-based competition binding assay relative to control in presence of DTT
T1 sequence (whole entry): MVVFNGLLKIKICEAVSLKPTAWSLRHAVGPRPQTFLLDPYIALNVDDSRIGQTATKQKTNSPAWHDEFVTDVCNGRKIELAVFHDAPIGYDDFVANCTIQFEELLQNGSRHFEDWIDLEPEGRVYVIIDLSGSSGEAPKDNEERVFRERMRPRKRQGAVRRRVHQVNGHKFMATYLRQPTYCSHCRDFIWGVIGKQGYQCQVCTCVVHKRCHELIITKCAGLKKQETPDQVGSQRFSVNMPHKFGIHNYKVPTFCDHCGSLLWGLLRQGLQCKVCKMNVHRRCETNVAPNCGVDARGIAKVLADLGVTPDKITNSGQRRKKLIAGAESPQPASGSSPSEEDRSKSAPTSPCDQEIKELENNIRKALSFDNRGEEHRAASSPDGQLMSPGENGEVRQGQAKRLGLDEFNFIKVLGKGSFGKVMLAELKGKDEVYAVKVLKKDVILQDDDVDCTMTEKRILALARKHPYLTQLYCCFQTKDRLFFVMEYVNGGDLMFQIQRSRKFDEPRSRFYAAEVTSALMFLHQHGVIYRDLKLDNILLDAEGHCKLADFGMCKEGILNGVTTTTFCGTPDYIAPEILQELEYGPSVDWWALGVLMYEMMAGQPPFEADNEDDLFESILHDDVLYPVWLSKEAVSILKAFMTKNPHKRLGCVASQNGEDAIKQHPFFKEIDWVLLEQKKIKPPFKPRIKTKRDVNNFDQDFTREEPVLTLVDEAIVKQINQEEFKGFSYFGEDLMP

[8] = target: Focal adhesion kinase 1 (Homo sapiens) (UniProt Q05397); assay: Binding affinity to human PTK2 at 50 nM by cell-based competition binding assay relative to control in presence of DTT
[9] = target: T2, Serine/threonine-protein kinase PLK4 (Homo sapiens) (UniProt O00444); assay: Binding affinity to human PLK4 at 50 nM by cell-based competition binding assay relative to control in presence of DTT
T2 sequence (whole entry): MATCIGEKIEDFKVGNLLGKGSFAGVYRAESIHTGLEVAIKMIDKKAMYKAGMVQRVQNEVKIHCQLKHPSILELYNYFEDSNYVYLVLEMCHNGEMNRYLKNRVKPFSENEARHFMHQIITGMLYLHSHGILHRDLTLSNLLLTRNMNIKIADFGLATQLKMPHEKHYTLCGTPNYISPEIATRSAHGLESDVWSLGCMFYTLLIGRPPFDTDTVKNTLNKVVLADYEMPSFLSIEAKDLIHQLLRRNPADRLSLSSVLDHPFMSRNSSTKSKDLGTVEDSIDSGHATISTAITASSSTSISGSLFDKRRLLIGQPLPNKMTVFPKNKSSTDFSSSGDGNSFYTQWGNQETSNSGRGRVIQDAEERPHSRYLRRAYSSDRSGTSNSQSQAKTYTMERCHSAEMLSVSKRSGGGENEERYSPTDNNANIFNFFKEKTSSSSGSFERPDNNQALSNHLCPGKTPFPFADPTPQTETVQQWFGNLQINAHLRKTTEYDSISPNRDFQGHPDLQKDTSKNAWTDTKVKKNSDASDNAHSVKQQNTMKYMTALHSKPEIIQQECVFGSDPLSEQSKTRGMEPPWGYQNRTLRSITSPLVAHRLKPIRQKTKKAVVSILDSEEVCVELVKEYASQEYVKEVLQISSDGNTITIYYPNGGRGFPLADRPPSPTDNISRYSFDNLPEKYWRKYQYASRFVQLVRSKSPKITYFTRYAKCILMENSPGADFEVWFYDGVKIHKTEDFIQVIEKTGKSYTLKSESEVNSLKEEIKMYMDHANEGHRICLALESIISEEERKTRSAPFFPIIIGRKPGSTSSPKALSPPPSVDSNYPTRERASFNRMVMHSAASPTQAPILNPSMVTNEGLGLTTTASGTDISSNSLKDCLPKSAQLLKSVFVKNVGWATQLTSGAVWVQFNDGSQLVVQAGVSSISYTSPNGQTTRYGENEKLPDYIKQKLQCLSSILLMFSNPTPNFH

[10] = target: Casein kinase I isoform gamma-2 (Homo sapiens) (UniProt P78368); assay: Binding affinity to human CSNK1G2 at 50 nM by cell-based competition binding assay relative to control in presence of DTT; method in brief: as §1
[11] = target: Serine/threonine-protein kinase pim-2 (Homo sapiens) (UniProt Q9P1W9); assay: Binding affinity to human PIM2 at 50 nM by cell-based competition binding assay relative to control in presence of DTT
[12] = target: Tyrosine-protein kinase BTK (Homo sapiens) (UniProt Q06187); assay: Binding affinity to human BTK at 50 nM by cell-based competition binding assay relative to control in presence of DTT
Method in brief: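 Kinase binding profiling ran on a commercial (Ambit) competitive binding screen against a panel of 90 kinases. The screen used reducing conditions with 7.5 mM DTT. To withstand the DTT, the bivalent ligand was tested as its amide isostere, with the disulfide replaced. A staurosporine derivative carrying a 3 β-alanine linker was run as the reference compound.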

Sequence of Focal adhesion kinase 1 (Homo sapiens) (Q05397 2-1052 limits assumed): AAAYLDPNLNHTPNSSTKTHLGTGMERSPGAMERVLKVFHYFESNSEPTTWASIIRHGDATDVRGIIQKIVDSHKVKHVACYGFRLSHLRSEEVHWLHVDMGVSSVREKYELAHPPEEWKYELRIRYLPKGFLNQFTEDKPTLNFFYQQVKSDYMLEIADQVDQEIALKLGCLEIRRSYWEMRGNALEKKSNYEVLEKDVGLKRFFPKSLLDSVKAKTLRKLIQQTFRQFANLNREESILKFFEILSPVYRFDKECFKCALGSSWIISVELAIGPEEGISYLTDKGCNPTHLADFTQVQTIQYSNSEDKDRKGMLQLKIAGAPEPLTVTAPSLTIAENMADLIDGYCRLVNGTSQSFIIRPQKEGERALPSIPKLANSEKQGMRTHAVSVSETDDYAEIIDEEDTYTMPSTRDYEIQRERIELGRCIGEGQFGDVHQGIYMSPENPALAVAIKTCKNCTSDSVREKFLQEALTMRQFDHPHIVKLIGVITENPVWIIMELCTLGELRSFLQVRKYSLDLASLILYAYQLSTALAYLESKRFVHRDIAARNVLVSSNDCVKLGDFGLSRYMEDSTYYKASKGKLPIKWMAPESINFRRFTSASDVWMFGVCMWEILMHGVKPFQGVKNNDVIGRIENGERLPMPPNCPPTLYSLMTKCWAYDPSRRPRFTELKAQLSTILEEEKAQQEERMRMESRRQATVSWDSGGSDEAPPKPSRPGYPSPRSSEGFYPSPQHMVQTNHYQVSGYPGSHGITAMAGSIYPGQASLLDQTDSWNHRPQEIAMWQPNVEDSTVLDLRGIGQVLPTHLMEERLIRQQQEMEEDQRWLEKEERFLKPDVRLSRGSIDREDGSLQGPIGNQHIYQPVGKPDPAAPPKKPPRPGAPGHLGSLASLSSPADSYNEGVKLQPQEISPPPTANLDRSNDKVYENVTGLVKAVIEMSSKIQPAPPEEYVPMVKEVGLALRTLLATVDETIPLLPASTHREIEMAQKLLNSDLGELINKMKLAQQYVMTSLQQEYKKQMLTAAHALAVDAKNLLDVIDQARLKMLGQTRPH
Sequence of MAP kinase-interacting serine/threonine-protein kinase 2 (Homo sapiens) (Q9HBH9 whole entry, looked up): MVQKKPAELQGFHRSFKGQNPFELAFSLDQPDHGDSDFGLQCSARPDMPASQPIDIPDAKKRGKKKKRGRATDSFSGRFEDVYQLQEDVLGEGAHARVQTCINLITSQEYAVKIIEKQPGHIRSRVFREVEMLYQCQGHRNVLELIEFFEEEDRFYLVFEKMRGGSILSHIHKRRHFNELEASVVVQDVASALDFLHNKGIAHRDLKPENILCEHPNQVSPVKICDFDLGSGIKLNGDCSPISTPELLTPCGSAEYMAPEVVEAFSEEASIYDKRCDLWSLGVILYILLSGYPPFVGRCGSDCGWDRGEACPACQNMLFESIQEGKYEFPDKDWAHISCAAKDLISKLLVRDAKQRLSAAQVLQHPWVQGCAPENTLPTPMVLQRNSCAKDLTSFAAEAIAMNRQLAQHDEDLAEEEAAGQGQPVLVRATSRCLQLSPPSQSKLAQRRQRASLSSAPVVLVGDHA
Sequence of Casein kinase I isoform delta (Homo sapiens) (P48730 whole entry, looked up, canonical isoform): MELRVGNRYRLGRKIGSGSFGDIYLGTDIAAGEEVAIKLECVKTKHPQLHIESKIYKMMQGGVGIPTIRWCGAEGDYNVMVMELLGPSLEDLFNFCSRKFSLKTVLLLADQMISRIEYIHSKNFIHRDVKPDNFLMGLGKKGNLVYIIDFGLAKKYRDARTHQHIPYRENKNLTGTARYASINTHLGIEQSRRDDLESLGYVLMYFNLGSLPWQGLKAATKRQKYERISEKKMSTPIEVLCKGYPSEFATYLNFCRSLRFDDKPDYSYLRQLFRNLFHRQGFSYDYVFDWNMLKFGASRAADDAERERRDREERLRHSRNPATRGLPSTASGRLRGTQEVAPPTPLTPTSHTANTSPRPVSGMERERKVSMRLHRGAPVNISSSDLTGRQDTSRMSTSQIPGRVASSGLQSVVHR
Sequence of Mitogen-activated protein kinase kinase kinase 9 (Homo sapiens) (P80192 whole entry, looked up): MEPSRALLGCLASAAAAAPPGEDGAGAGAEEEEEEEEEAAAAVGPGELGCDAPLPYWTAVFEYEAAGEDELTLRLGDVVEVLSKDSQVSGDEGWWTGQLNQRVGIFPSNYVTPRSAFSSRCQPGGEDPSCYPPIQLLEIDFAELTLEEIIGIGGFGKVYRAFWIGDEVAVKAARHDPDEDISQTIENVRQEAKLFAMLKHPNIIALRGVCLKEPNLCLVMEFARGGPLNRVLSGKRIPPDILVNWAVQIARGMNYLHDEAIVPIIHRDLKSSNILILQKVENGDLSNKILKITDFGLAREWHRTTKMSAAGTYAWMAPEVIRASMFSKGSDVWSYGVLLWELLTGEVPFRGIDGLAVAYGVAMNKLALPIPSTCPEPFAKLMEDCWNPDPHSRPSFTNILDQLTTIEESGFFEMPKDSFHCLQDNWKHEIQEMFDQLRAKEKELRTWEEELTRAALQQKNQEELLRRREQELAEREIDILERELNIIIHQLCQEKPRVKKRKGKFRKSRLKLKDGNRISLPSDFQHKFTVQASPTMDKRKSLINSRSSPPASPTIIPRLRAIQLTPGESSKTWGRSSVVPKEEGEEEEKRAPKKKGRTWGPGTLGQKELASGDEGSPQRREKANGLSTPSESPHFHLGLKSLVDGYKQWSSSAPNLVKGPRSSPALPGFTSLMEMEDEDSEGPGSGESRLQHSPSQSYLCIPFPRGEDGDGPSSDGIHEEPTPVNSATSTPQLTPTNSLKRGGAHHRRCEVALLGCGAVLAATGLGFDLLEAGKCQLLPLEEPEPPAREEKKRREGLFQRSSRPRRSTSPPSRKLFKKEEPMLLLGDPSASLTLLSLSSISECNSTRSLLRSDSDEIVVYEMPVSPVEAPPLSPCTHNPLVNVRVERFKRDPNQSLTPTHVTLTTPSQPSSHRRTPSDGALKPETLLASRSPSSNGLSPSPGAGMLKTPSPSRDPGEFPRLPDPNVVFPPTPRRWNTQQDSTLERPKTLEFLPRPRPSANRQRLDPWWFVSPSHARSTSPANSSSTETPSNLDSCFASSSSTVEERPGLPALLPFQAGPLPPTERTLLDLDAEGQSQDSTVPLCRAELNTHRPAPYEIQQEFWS
Sequence of Dual specificity mitogen-activated protein kinase kinase 1 (Homo sapiens) (Q02750 whole entry): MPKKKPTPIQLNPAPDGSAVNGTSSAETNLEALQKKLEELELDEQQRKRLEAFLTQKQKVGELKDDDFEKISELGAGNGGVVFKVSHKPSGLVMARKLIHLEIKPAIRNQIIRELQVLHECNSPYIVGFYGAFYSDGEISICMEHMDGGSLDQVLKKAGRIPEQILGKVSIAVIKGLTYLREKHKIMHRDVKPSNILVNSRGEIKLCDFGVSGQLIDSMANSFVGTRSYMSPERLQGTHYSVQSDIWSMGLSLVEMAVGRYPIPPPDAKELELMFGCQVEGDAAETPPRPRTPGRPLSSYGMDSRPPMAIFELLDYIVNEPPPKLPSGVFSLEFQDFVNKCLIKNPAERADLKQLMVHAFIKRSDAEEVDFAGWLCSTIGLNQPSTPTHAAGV
Sequence of Mitogen-activated protein kinase 10 (Homo sapiens) (P53779 whole entry): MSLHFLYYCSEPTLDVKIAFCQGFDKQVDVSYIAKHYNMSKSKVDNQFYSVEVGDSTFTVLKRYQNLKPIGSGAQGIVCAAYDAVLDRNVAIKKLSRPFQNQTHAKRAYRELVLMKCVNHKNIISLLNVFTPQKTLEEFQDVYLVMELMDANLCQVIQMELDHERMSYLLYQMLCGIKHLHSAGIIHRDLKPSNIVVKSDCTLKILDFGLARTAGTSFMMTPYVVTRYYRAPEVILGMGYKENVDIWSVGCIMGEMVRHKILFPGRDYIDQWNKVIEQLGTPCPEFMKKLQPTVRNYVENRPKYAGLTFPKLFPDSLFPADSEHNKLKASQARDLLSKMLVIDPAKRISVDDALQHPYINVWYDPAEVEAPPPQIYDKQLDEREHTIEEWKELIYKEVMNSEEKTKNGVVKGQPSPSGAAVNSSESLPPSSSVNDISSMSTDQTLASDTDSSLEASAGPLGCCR
Sequence of Casein kinase I isoform gamma-2 (Homo sapiens) (P78368 whole entry, looked up, canonical isoform): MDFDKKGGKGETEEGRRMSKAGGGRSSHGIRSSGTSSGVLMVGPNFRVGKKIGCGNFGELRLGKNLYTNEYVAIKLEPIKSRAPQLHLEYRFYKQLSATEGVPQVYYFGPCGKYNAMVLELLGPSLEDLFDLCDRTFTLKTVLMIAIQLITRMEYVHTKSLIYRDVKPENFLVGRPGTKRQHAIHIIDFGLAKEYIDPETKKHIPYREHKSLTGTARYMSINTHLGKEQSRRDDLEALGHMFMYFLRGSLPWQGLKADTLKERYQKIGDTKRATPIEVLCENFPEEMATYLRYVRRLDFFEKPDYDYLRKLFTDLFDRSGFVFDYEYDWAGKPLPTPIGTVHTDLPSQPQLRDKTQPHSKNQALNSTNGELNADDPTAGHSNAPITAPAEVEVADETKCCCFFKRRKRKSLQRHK
Sequence of Tyrosine-protein kinase BTK (Homo sapiens) (Q06187 whole entry): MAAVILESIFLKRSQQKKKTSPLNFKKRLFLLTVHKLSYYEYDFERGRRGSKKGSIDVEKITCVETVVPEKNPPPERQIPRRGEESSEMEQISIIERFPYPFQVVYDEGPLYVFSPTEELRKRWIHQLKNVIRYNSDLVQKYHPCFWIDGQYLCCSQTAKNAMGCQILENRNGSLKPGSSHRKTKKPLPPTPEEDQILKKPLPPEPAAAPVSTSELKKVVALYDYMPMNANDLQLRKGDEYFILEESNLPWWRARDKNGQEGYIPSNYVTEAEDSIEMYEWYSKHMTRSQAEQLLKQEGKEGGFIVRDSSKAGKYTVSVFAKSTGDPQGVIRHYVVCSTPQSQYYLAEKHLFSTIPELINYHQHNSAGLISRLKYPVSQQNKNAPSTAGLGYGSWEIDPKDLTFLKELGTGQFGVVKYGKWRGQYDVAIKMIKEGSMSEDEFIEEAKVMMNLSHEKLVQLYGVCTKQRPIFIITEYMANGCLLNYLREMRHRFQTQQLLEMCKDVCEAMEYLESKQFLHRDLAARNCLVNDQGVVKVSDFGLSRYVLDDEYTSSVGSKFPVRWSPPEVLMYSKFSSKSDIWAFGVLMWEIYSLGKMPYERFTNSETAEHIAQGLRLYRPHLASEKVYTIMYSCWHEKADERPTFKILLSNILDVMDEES

Compound	Activity [1] [%]	Activity [2] [%]	Activity [3] [%]	Activity [4] [%]	Activity [5] [%]	Activity [6] [%]	Activity [7] [%]	Activity [8] [%]	Activity [9] [%]	Activity [10] [%]	Activity [11] [%]	Activity [12] [%]
CO[C@@H]1[C@H](N(C)C(=O)CCC(=O)NCCC(=O)NCCC(=O)NCCC(=O)NCCC(=O)NCCC(=O)NCCC(=O)NCCC(=O)N[C@H]2CSSC[C@@H](C(=O)NCC(N)=O)NC(=O)CNC(=O)[C@H](Cc3ccccc3)NC(=O)[C@H](C(C)C)NC(=O)[C@H](CCCNC(=N)N)NC(=O)[C@H](Cc3ccccc3)NC(=O)[C@H](C(C)C)NC2=O)C[C@H]2O[C@]1(C)n1c3ccccc3c3c4c(c5c6ccccc6n2c5c31)C(=O)NC4 ({Staurosporine-Suc-βAla-βAla-βAla-βAla-βAla-βAla-βAla}-CVFRVFGCG-NH2; disulfide 1-8)	100	57	100	0.65								
CO[C@@H]1[C@H](N(C)C(=O)CCC(=O)NCCC(=O)NCCC(=O)NCCC(=O)NCCC(=O)NCCC(=O)NCCC(=O)NCCC(=O)N[C@H]2CNC(=O)C[C@@H](C(N)=O)NC(=O)CNC(=O)[C@H](Cc3ccccc3)NC(=O)[C@H](C(C)C)NC(=O)[C@H](CCCNC(=N)N)NC(=O)[C@H](Cc3ccccc3)NC(=O)[C@H](C(C)C)NC2=O)C[C@H]2O[C@]1(C)n1c3ccccc3c3c4c(c5c6ccccc6n2c5c31)C(=O)NC4 ({Staurosporine-Suc-βAla-βAla-βAla-βAla-βAla-βAla-βAla}-[Dap]VFRVFGD-NH2; lactam 1-8)					85	95	0	100	5.7	100	100	98
